Source: PubChem BioAssay (several laboratories)
A selection: hits, their analogues and other compounds. The true share with any hit is near 2.6%.
Exocytosis inh: blocks lytic granule exocytosis; TALL-104 LAMP-1 surface exposure, flow cytometry; cells stimulated with thapsigargin and PMA; inhibition, % at 10 µM; 0.66% of 360,000 active;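 active = inhibition above about 55%, limit read from the data; inconclusive = no clear call, values can overlap the other calls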
iPSC survival up: increases survival of single human iPS cells | 0.044% of 360,000 active | AID 602274 | survival enhancement, % at 20 µM | hiPSC single-cell survival, ATPlite luminescence; 100% = ROCK inhibitor wells, 0% = DMSO; in the data active = survival enhancement above about 18%;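 also: cells exposed to compounds for 16 hours before the ATP read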
MC4R antagonist: blocks human MC4R cAMP signaling; 0.48% of 360,000 active; inhibition, % at 6.5 µM; P32245; MC4R-expressing cells, MTII-stimulated cAMP, LANCE TR-FRET;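 active = inhibition above its plate's cutoff, the mean of tested wells on that plate plus 3 SD, cut at about 29% in these data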;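 also: 0% = Melanotan II alone and 100% = Melanotan II plus saturating MCL0020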
Target sequence (P32245 whole entry, looked up): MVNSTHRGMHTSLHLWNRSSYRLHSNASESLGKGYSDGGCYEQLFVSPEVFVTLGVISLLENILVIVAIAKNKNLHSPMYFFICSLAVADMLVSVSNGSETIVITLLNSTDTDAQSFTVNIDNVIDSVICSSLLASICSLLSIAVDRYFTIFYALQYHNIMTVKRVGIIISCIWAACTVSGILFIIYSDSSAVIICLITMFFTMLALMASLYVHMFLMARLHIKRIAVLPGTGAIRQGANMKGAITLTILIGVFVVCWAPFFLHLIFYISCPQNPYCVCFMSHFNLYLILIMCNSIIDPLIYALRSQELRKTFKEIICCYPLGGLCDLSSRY
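Material – human MC4R-expressing U2OS cells · Repeats – no replicates · Detection – TR-FRET with Eu-cAMP and labeled anti-cAMP, 671 nm · Times – compound 30 min, challenge 1 h, detection 1 h · Compound – single nominal compound dose of 6.5 µM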
ABCB6 inh 2: blocks the human ABCB6 transporter. Q9NP58. K562-ABCB6 porphyrin accumulation, flow cytometry, 1 h; stronger effect = lower value. fluorescence ratio to DMSO, % at 10 µM. 0.19% of 360,000 active. AID 602162;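 active = fluorescence ratio to DMSO below 75%, the collection mean minus 3 SD; inconclusive = too few cells collected in the well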;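 also: signal is porphyrin accumulated inside mitochondria; 100% equals median channel fluorescence of DMSO control wells; lower ratio means ABCB6 inhibition with less porphyrin fluorescence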
TbMetRS inhib: Trypanosoma brucei MetRS inhibition | purified T. brucei MetRS, ATP depletion, Kinase-Glo luminescence | inhibition, % at 11.9 µM | 0.4% of 360,000 active | AID 624268;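 active = inhibition above a per-plate cutoff of the control wells' mean inhibition plus 3 SD, cut at about 5.5% in these data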;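 also: 0% = DMSO wells median and 100% = median of wells with control inhibitor compound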
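Dosing: 11.9 µM compound single dose, 0.9% DMSO; Assay system: purified T. brucei MetRS enzyme; Measured by: Kinase-Glo luciferase luminescence reporting remaining unconsumed ATP; Schedule: 15 min plus 2 h at 25 °C.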
MC4R ag barr: agonists of human melanocortin 4 receptor (MC4R) beta-arrestin; U2OS MC4R beta-arrestin complementation, luminescence; percent of melanotan II response, DMSO zero; activation, % at 8.9 µM; 0.98% of 360,000 active; AID 540308;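 active = activation above a per-plate cutoff, the mean activation of sample wells on that plate plus 3 SD, cut at about 8% in these data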
ABCB6 blocker 1: inhibitors of human ABC transporter ABCB6 | shares compounds with ABCB6 inh 2 | K562-ABCB6 porphyrin accumulation, flow cytometry, 1 h; stronger effect = lower value | ratio response (% of DMSO), % at 10 µM | 700 tested, under 10 active;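 active = repeat-averaged ratio response below 75% of DMSO, the collection mean minus 3 SD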;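 also: median porphyrin fluorescence at 575 nm with 488 nm excitation from mitochondria; lower ratio means less porphyrin signal so ABCB6 inhibition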
K562 vector FC: effect in K562 cells lacking ABCB6, counter-screen | shares compounds with ABCB6 inh 2 | K562 empty-vector cells, flow cytometry fluorescence, 1 h | percent response (fluorescence), % at 100 µM | 25 tested, under 10 active | AID 624484;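 active = compounds whose half-maximal effective concentration is below 100 µM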
* marks the source's active call; other numbers are inactive results; ? = inconclusive; . = no result given.

SMILES	Exocytosis inh	iPSC survival up	MC4R antagonist	ABCB6 inh 2	TbMetRS inhib	MC4R ag barr	ABCB6 blocker 1	others
O=C(CNC(=O)c1cccc(Cl)c1)NCC(c1cccs1)N1CCOCC1 (centres undefined)	20	0	8	94	-1	1	.
COC(=O)[C@H](Cc1ccccc1)NC(=O)Cn1cnc(C(=O)Nc2ccc(C)c(C)c2)n1	14	2	1	95	-1	-2	.
CN(CCc1ccccc1)C(=O)c1ccc(NC(=O)Cc2ccc(NC(=O)C3CCN(C(=O)C4CCC4)CC3)cc2)cc1	-3	-2	1	100	0	1	.
COc1cc(NC(=O)COC(=O)CCCC2=NS(=O)(=O)c3ccccc3N2)cc(OC)c1	-3	0	5	97	-1	-1	100
S=c1nc(NCc2ccc3c(c2)OCO3)c2ccccc2[nH]1	-20	2	3	94	-1	-1	.
CCOc1ccc(C(C(=O)NCC2CCCO2)N(Cc2cccnc2)C(=O)c2snc(C(N)=O)c2N)cc1 (centres undefined)	6	0	6	74*	0	-2	102
O=C(COC(=O)CCc1nc2ccccc2c(=O)[nH]1)Nc1ccc2c(c1)OCO2	-9	0	8	98	0	0	.
O=C(Nc1ccc(Br)cn1)C1CCCN1S(=O)(=O)c1ccccc1 (centres undefined)	2	-6	13	149	-3	1	.
Cc1c(C(=O)N2CC(C)OC(C)C2)[nH]c2ccc(Br)cc12 (centres undefined)	6	0	7	94	-1	-1	.
Cc1ccc(C)c(NC(=O)Cc2csc(-c3ccccc3)n2)c1	-5	-2	6	92	-1	1	.
CC(=O)N1c2ccc(S(=O)(=O)N3CCC(C(=O)Nc4cccc(F)c4)CC3)cc2CC1C (centres undefined)	0	0	20	100	0	-3	.
COC(=O)C1CCN(S(=O)(=O)c2c[nH]c(=O)[nH]c2=O)CC1	-6	-1	-2	94	0	-1	99
Cc1cc(C)n(CCC(=O)N/N=C/c2ccc(O)cc2)n1	16	1	12	91	-1	-2	.
CCOc1ccccc1NC(=O)c1nc(S(=O)(=O)Cc2cccc(C)c2)ncc1Cl	48	5	22	41*	0	-2	.	K562 vector FC=269
Cn1c(CN2CCOCC2)c(C#N)c2ccccc21	4	-1	-6	60*	0	-2	100
Cc1ccc(-c2nc3s/c(=C\c4ccco4)c(=O)n3n2)cc1	-4	4	4	70*	0	-3	103
CCC(=O)NC(c1cccs1)c1cc(Cl)c2ccccc2c1O (centres undefined)	17	0	0	98	0	0	.
O=C(Nc1cccc(Cl)c1)c1cc2c(=O)n3ccccc3nc2s1	-1	1	10	93	0	-1	104
O=C(NC1CCN(C(=O)Nc2ccc(F)cc2)CC1)c1ccccc1F	3	0	-3	93	0	-1	.
CC(C)(C)c1ccc(CC(=O)N2CCC2(C)C(=O)NS(=O)(=O)c2cccc(F)c2)cc1 (centres undefined)	1	2	9	98	0	0	102
CC1(C(=O)N2CCN(C(=O)c3ccco3)CC2)CCN1Cc1ccccc1OC(F)F (centres undefined)	11	-4	3	70*	0	-2	99
CC(=O)Nc1ccc(NC(=O)c2nc(S(=O)(=O)Cc3ccccc3)ncc2Cl)cc1	?	0	18	70*	-1	-4	.	K562 vector FC=280
CC1(C(=O)NS(=O)(=O)c2cccc(C#N)c2)CCN1C(=O)CCc1ccccc1 (centres undefined)	2	0	7	99	0	0	101
CCOC(=O)CN1C(c2ccc(O)cc2)Nc2ccc(Br)cc2C1c1ccccc1 (centres undefined)	20	2	6	73*	-1	4	95
O=C(O)c1ccc(C(=O)C(=O)c2ccccc2)cc1	1	0	-1	103	-1	2	.
SMILES	Exocytosis inh	iPSC survival up	MC4R antagonist	ABCB6 inh 2	TbMetRS inhib	MC4R ag barr	ABCB6 blocker 1	others
O=C(CNS(=O)(=O)c1ccc2ccccc2c1)OCc1csc(-c2ccccc2)n1	5	-1	10	89	0	1	.
O=C(Nc1cccc(Cl)c1)Nc1c[nH]c(=O)[nH]c1=O	-4	0	11	102	0	0	.
CC(C)(C)c1ccc(CC(=O)N2CCC2(C)C(=O)Nc2cccc3c2CCCC3)cc1 (centres undefined)	-5	-2	2	99	0	0	.
CCOc1ccc(C(=O)Nc2cccc(-c3nc4ccccc4[nH]3)c2C)cc1[N+](=O)[O-]	-1	-2	-2	101	-1	0	.
COc1ccc(Cl)cc1NC(=O)c1ccccc1C	-1	7	4	99	0	-1	.
CCOC(=O)C(C)NC(=O)CCc1nnc2ccc(N3CCCCC3)nn12 (centres undefined)	-4	1	12	90	-1	-1	98
CCn1c(NCc2cc(OC)c(OC)c(OC)c2)nc2ccccc21	0	0	4	100	4	-3	.
COc1ccc(-n2c(COc3ccccc3)nnc2SCc2ccc(C#N)cc2)cc1	0	-2	0	51*	0	2	99
Cc1cccc(NC(=O)c2oc3ccc(S(=O)(=O)N4CCOCC4)cc3c2C)c1C	11	2	6	68*	-2	0	99
CN(C)S(=O)(=O)c1ccc(C(=O)NCCN2C(=O)S/C(=C\c3cccnc3)C2=O)cc1	-2	0	10	92	-1	0	.
COc1cccc(N2CCN(C(=O)CC(C)(C)CC3=NS(=O)(=O)c4ccccc4N3)CC2)c1	4	0	9	14*	0	-1	100
